Measurements: ChEMBL document CHEMBL1139091, “Synthesis and antimycobacterial evaluation of benzofurobenzopyran analogues” (2007)
Converted amounts (≈) assume the structure as drawn.

Assays:
[1] = tested on: Mycolicibacterium smegmatis; test: Antimycobacterial activity against Mycobacterium smegmatis mc2155 after 48 hrs by microdilution resazurin assay; assay type: functional; conditions: str. MC2 155, 48 h
Procedure, shortened: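 Inoculum of M. smegmatis mc²155 grown in Dubos medium + 10% ADC; twofold serial dilutions in Dubos broth, 500 to 0.9 µg/mL. DMSO and isoniazid controls. 48 h at 37 °C, then 0.01% resazurin added, further 24 h. Growth is read as blue-to-pink change plus OD 530–630 nm.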

[2] = tested on: Mycobacterium tuberculosis; test: Antimycobacterial activity against Mycobacterium tuberculosis H37Rv after 6 days by microdilution resazurin assay; assay type: functional; conditions: 144 h
Procedure, shortened: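 M. tuberculosis H37Rv inoculum grown in Dubos medium with 10% ADC. Twofold dilutions in Dubos broth, 500 to 0.9 µg/mL, with DMSO and isoniazid controls. Incubated 6 days at 37 °C, then 0.01% resazurin added for 24 h more. Read by colour change (blue to pink) and OD 530–630 nm. MIC95 (>95% growth inhibition) derived by curve fitting.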

C#CC(C)(C)Oc1ccc(-c2ccccc2)cc1
MIC95 [1]: > 100 µg/mL
MIC95 [2]: > 100 µg/mL

O=C(c1ccc(O)cc1)c1ccc(O)cc1
MIC95 [1]: 62 µg/mL (≈ 289 µM)
MIC95 [2]: 125 µg/mL (≈ 584 µM)

CC1(C)C=Cc2cc(Oc3ccccc3)ccc2O1
MIC95 [1]: 70 µg/mL (≈ 277 µM)
MIC95 [2]: > 500 µg/mL

C#CC(C)(C)Oc1ccc2oc3c(c2c1)CCCC3
MIC95 [1]: > 100 µg/mL
MIC95 [2]: > 100 µg/mL

CC1(C)C=Cc2cc(C(=O)c3ccc(O)cc3)ccc2O1
MIC95 [1]: 32 µg/mL (≈ 114 µM)
MIC95 [2]: 62 µg/mL (≈ 221 µM)

CC1(C)C=Cc2cc(-c3ccccc3)ccc2O1
MIC95 [1]: > 500 µg/mL
MIC95 [2]: > 500 µg/mL

CC1(C)C=Cc2cc3oc4ccccc4c3cc2O1
MIC95 [1]: 20 µg/mL (≈ 79.9 µM)
MIC95 [2]: 35 µg/mL (≈ 140 µM)

CC(=O)c1cc2oc3ccccc3c2c2c1OC(C(C)C)C2 (stereo unspecified)
MIC95 [1]: > 500 µg/mL
MIC95 [2]: > 500 µg/mL

CC(=O)c1ccc2oc3ccc(O)cc3c2c1
MIC95 [1]: > 500 µg/mL
MIC95 [2]: 8 µg/mL (≈ 35.4 µM)

CC(=O)c1ccc2oc3ccc(C(C)=O)cc3c2c1
MIC95 [1]: 5 µg/mL (≈ 19.8 µM)
MIC95 [2]: 10 µg/mL (≈ 39.6 µM)

CC1(C)C=Cc2cc(C(O)c3ccccc3)ccc2O1 (stereo unspecified)
MIC95 [1]: 20 µg/mL (≈ 75.1 µM)
MIC95 [2]: 20 µg/mL (≈ 75.1 µM)

CC1(C)CCc2cc(Cc3ccccc3)ccc2O1
MIC95 [1]: > 500 µg/mL
MIC95 [2]: 30 µg/mL (≈ 119 µM)

Oc1ccc2oc3ccc(O)cc3c2c1
MIC95 [1]: 15 µg/mL (≈ 74.9 µM)
MIC95 [2]: 15 µg/mL (≈ 74.9 µM)

CC(=O)c1ccc2oc3ccc4c(c3c2c1)C=CC(C)(C)O4
MIC95 [1]: > 500 µg/mL
MIC95 [2]: > 500 µg/mL

CC1(C)C=Cc2cc(C(O)c3cccnc3)ccc2O1 (stereo unspecified)
MIC95 [1]: 62 µg/mL (≈ 232 µM)
MIC95 [2]: 62 µg/mL (≈ 232 µM)

CC1(C)C=Cc2c(ccc3oc4c(c23)CCCC4)O1
MIC95 [1]: > 500 µg/mL
MIC95 [2]: 120 µg/mL (≈ 472 µM)

C#CC(C)(C)Oc1ccc(Oc2ccccc2)cc1
MIC95 [1]: > 100 µg/mL
MIC95 [2]: > 100 µg/mL

C#CC(C)(C)Oc1cccc(-c2ccccc2)c1
MIC95 [1]: > 100 µg/mL
MIC95 [2]: > 100 µg/mL

CC1(C)C=Cc2c(ccc3oc4ccccc4c23)O1
MIC95 [1]: 10 µg/mL (≈ 40 µM)
MIC95 [2]: 10 µg/mL (≈ 40 µM)

CC1(C)CCc2cc3oc4ccccc4c3cc2O1
MIC95 [1]: 40 µg/mL (≈ 159 µM)
MIC95 [2]: > 500 µg/mL

CC1(C)CCc2c(ccc3oc4ccccc4c23)O1
MIC95 [1]: 10 µg/mL (≈ 39.6 µM)
MIC95 [2]: 10 µg/mL (≈ 39.6 µM)

Oc1ccc2oc3c(c2c1)CCCC3
MIC95 [1]: 31 µg/mL (≈ 165 µM)
MIC95 [2]: 500 µg/mL (≈ 2660 µM)

CC1(C)CCc2c(c(Br)cc3oc4ccccc4c23)O1
MIC95 [1]: > 500 µg/mL
MIC95 [2]: > 500 µg/mL

CC(=O)c1cc2oc3ccccc3c2c2c1OC(C)(C)CC2
MIC95 [1]: > 500 µg/mL
MIC95 [2]: > 500 µg/mL

Oc1ccc2oc3ccccc3c2c1
MIC95 [2]: 25 µg/mL (≈ 136 µM)

CC1(C)C=Cc2cc3oc4ccccc4c3c(Br)c2O1
MIC95 [1]: 120 µg/mL (≈ 365 µM)
MIC95 [2]: 30 µg/mL (≈ 91.1 µM)

CC1(C)CCc2cc(C(=O)c3ccccc3)ccc2O1
MIC95 [1]: 50 µg/mL (≈ 188 µM)
MIC95 [2]: 30 µg/mL (≈ 113 µM)

CC1(C)C=Cc2cc(C(=O)c3ccccc3)ccc2O1
MIC95 [1]: 20 µg/mL (≈ 75.7 µM)
MIC95 [2]: 40 µg/mL (≈ 151 µM)

CC1(C)CCc2cc(C(=O)c3ccccc3)c(O)cc2O1
MIC95 [1]: 4 µg/mL (≈ 14.2 µM)
MIC95 [2]: 62 µg/mL (≈ 220 µM)

C#CC(C)(C)Oc1ccc2oc3ccc(C(C)=O)cc3c2c1
MIC95 [1]: > 100 µg/mL
MIC95 [2]: > 100 µg/mL

NNC(=O)c1ccncc1 [ISONIAZID]
MIC95 [1]: 12 µg/mL (≈ 87.5 µM)
MIC95 [2]: 0.1 µg/mL (≈ 0.729 µM)
